Measured values reported in ChEMBL document CHEMBL1806443, “Novel imidazo[4,5-b]pyridine and triaza-benzo[c]fluorene derivatives: synthesis, antiproliferative activity and DNA binding studies” (Eur J Med Chem, 2011).

Columns and labels:
SK-BR-3 [1] = assay: Cell cycle arrest in human SKBR3 cells assessed as accumulation at S phase at 5 uM after 48 hrs by propidium iodide staining based flow cytometeric analysis (reference value: 40.6 +/- 4.9%); type: functional
SK-BR-3 [2] = assay: Cell cycle arrest in human SKBR3 cells assessed as accumulation at S phase at 50 uM after 24 hrs by propidium iodide staining based flow cytometeric analysis (reference value: 39.9 +/- 1.5%); type: functional
SK-BR-3 [3] = assay: Cell cycle arrest in human SKBR3 cells assessed as accumulation at S phase at 10 uM after 24 hrs by propidium iodide staining based flow cytometeric analysis (reference value: 39.9 +/- 1.5%); type: functional
SK-BR-3 [4] = assay: Cell cycle arrest in human SKBR3 cells assessed as accumulation at S phase at 5 uM after 24 hrs by propidium iodide staining based flow cytometeric analysis (reference value: 39.9 +/- 1.5%); type: functional
SK-BR-3 [5] = assay: Cell cycle arrest in human SKBR3 cells assessed as accumulation at G1 phase at 50 uM after 48 hrs by propidium iodide staining based flow cytometeric analysis (reference value: 24.7 +/- 1.9%); type: functional
SK-BR-3 [6] = assay: Cell cycle arrest in human SKBR3 cells assessed as accumulation at G1 phase at 10 uM after 48 hrs by propidium iodide staining based flow cytometeric analysis (reference value: 24.7 +/- 1.9%); type: functional
SK-BR-3 [7] = assay: Cell cycle arrest in human SKBR3 cells assessed as accumulation at G1 phase at 5 uM after 48 hrs by propidium iodide staining based flow cytometeric analysis (reference value: 24.7 +/- 1.9%); type: functional
SK-BR-3 [8] = assay: Cell cycle arrest in human SKBR3 cells assessed as accumulation at G1 phase at 50 uM after 24 hrs by propidium iodide staining based flow cytometeric analysis (reference value: 39.5 +/- 1.1%); type: functional
SK-BR-3 [9] = assay: Cell cycle arrest in human SKBR3 cells assessed as accumulation at G1 phase at 10 uM after 24 hrs by propidium iodide staining based flow cytometeric analysis (reference value: 39.5 +/- 1.1%); type: functional
SK-BR-3 [10] = assay: Cell cycle arrest in human SKBR3 cells assessed as accumulation at G1 phase at 5 uM after 24 hrs by propidium iodide staining based flow cytometeric analysis (reference value: 39.5 +/- 1.1%); type: functional
SK-BR-3 [11] = assay: Cell cycle arrest in human SKBR3 cells assessed as accumulation at subG1 phase at 50 uM after 48 hrs by propidium iodide staining based flow cytometeric analysis (reference value: 2.1 +/- 0.2%); type: functional
SK-BR-3 [12] = assay: Cell cycle arrest in human SKBR3 cells assessed as accumulation at subG1 phase at 10 uM after 48 hrs by propidium iodide staining based flow cytometeric analysis (reference value: 2.1 +/- 0.2%); type: functional
SK-BR-3 [13] = assay: Cell cycle arrest in human SKBR3 cells assessed as accumulation at subG1 phase at 5 uM after 48 hrs by propidium iodide staining based flow cytometeric analysis (reference value: 2.1 +/- 0.2%); type: functional
SK-BR-3 [14] = assay: Cell cycle arrest in human SKBR3 cells assessed as accumulation at subG1 phase at 50 uM after 24 hrs by propidium iodide staining based flow cytometeric analysis (reference value: 39 +/- 1.1%); type: functional
SK-BR-3 [15] = assay: Cell cycle arrest in human SKBR3 cells assessed as accumulation at subG1 phase at 10 uM after 24 hrs by propidium iodide staining based flow cytometeric analysis (reference value: 39 +/- 1.1%); type: functional
SK-BR-3 [16] = assay: Cell cycle arrest in human SKBR3 cells assessed as accumulation at subG1 phase at 5 uM after 24 hrs by propidium iodide staining based flow cytometeric analysis (reference value: 39 +/- 1.1%); type: functional
WI-38 = assay: Antiproliferative activity against human WI38 cells after 72 hrs by MTT assay; type: cell-based; conditions: Homo sapiens, WI-38, 72 h
How it was run: (§1)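 Monolayer cells in DMEM with 10% FBS, 2 mM L-glutamine, penicillin and streptomycin at 37 °C, 5% CO2. Seeded at 3000-6000 cells/well by doubling time on day 0. Five 10-fold dilutions (0.01–100 µM) were added and incubated 72 h. MTT read-out, converted to percentage growth. IC50 by linear regression between bracketing concentrations. Quadruplicate points, three independent experiments, ANOVA/Tukey p<0.05.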

MIA PaCa-2 = assay: Antiproliferative activity against human MIAPaCa2 cells after 72 hrs by MTT assay; type: functional, cell-based; conditions: Homo sapiens, MIA PaCa-2, 72 h; how it was run: as §1
SW-620 = assay: Antiproliferative activity against human SW620 cells after 72 hrs by MTT assay; type: functional, cell-based; conditions: Homo sapiens, SW-620, 72 h; how it was run: as §1
HEp-2 = assay: Antiproliferative activity against human Hep2 cells after 72 hrs by MTT assay; type: functional, cell-based; conditions: Homo sapiens, HEp-2, 72 h; how it was run: as §1
SK-BR-3 [17] = assay: Antiproliferative activity against human SKBR3 cells after 72 hrs by MTT assay; type: functional, cell-based; conditions: Homo sapiens, SK-BR-3, 72 h; how it was run: as §1
MCF7 = assay: Antiproliferative activity against human MCF7 cells after 72 hrs by MTT assay; type: functional, cell-based; conditions: Homo sapiens, MCF7, 72 h; how it was run: as §1
HeLa = assay: Antiproliferative activity against human HeLa cells after 72 hrs by MTT assay; type: functional, cell-based; conditions: Homo sapiens, HeLa, 72 h; how it was run: as §1
SK-BR-3 [18] = assay: Cell cycle arrest in human SKBR3 cells assessed as accumulation at S phase at 10 uM after 48 hrs by propidium iodide staining based flow cytometeric analysis (reference value: 40.6 +/- 4.9%); type: functional
SK-BR-3 [19] = assay: Cell cycle arrest in human SKBR3 cells assessed as accumulation at S phase at 50 uM after 48 hrs by propidium iodide staining based flow cytometeric analysis (reference value: 40.6 +/- 4.9%); type: functional
SK-BR-3 [20] = assay: Cell cycle arrest in human SKBR3 cells assessed as accumulation at G2/M phase at 5 uM after 24 hrs by propidium iodide staining based flow cytometeric analysis (reference value: 20.6 +/- 2.1%); type: functional
SK-BR-3 [21] = assay: Cell cycle arrest in human SKBR3 cells assessed as accumulation at G2/M phase at 10 uM after 24 hrs by propidium iodide staining based flow cytometeric analysis (reference value: 20.6 +/- 2.1%); type: functional
SK-BR-3 [22] = assay: Cell cycle arrest in human SKBR3 cells assessed as accumulation at G2/M phase at 50 uM after 24 hrs by propidium iodide staining based flow cytometeric analysis (reference value: 20.6 +/- 2.1%); type: functional
SK-BR-3 [23] = assay: Cell cycle arrest in human SKBR3 cells assessed as accumulation at G2/M phase at 5 uM after 48 hrs by propidium iodide staining based flow cytometeric analysis (reference value: 34.7 +/- 3.3%); type: functional
SK-BR-3 [24] = assay: Cell cycle arrest in human SKBR3 cells assessed as accumulation at G2/M phase at 10 uM after 48 hrs by propidium iodide staining based flow cytometeric analysis (reference value: 34.7 +/- 3.3%); type: functional
SK-BR-3 [25] = assay: Cell cycle arrest in human SKBR3 cells assessed as accumulation at G2/M phase at 50 uM after 48 hrs by propidium iodide staining based flow cytometeric analysis (reference value: 34.7 +/- 3.3%); type: functional

Work on `Nc1ccc2c(ccc3nc4ncccc4n32)c1` yielded an Activity (SK-BR-3 [1]) of 59.8%, an Activity (SK-BR-3 [2]) of 48.1% and an Activity (SK-BR-3 [3]) of 34.5%. For the same compound, the Activity (SK-BR-3 [4]) was 35.1%, the Activity (SK-BR-3 [5]) was 19.9% and the Activity (SK-BR-3 [6]) was 20.9%. The Activity (SK-BR-3 [7]) was 24.4%, the Activity (SK-BR-3 [8]) was 33.2% and the Activity (SK-BR-3 [9]) was 39.4%. For the same compound, the Activity (SK-BR-3 [10]) was 47.1%, the Activity (SK-BR-3 [11]) was 3.1% and the Activity (SK-BR-3 [12]) was 5.5%. The Activity (SK-BR-3 [13]) was 1.9%, the Activity (SK-BR-3 [14]) was 50.2% and the Activity (SK-BR-3 [15]) was 45.8%. It also gave an Activity (SK-BR-3 [16]) of 35.7%, an IC50 (WI-38) greater than 100 µM and an IC50 (MIA PaCa-2) of 48.2 µM. It also gave an IC50 (SW-620) of 34.8 µM, an IC50 (HEp-2) of 39.2 µM and an IC50 (SK-BR-3 [17]) of 2.94 µM. For the same compound, the IC50 (MCF7) was 72.4 µM, the IC50 (HeLa) was 43.4 µM and the Activity (SK-BR-3 [18]) was 64.2%. It also gave an Activity (SK-BR-3 [19]) of 47.6%, an Activity (SK-BR-3 [20]) of 17.7% and an Activity (SK-BR-3 [21]) of 26.1%. It also gave an Activity (SK-BR-3 [22]) of 18.7%, an Activity (SK-BR-3 [23]) of 15.8% and an Activity (SK-BR-3 [24]) of 14.8%. It also gave an Activity (SK-BR-3 [25]) of 32.5%.
